The sample as a whole holds a higher share of hits than the screen did.
INS promoter act: activators of insulin promoter-driven GFP, primary screen, imaging, TRM-6 cells (human fetal islet line), eGFP reporter, cell count; plate-scaled: unstimulated 0, stimulated control 100; activation, % at 2 µM; 0.81% of 130,000 active; AID 1296, 2008;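 active = activation at 2 µM above a set limit, confirmed on inspection of the cell images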;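 also: share of cells whose green reporter signal exceeds an intensity cutoff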
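Material: TRM-6 insulin promoter–eGFP reporter cells. Buffer or medium: Low-glucose (5.5 mM) medium with tamoxifen. Probe or stimulus: tamoxifen at 0.75 µM added at seeding for reporter induction. Times: tamoxifen pre-incubation 15 h overnight, then compound exposure 48 h at 37 °C. Detection: high-content imaging of fixed cells with Hoechst nuclear stain.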
Of the large screens only hits and unclear results are named; the others gave an inactive call.

Cc1cc(NC(=O)c2ccc(S(=O)(=O)N(C)CC3CCCO3)cc2)no1 (configuration not stated)	INS promoter act 414.3
Cc1ccc(CSC2=NCCN2S(=O)(=O)c2ccccc2)cc1	INS promoter act 464
Cc1no[n+]([O-])c1COc1ccc(/C=N/n2nnnc2N)cc1	none
c1ccc(CNn2nnnc2-c2ccccc2)cc1	none
CC(/C=C/c1ccccc1)=N\NC(=O)CNC(=O)c1ccccc1Cl	none
CCc1nnc(NC(=O)CSc2nnc(Cc3ccccc3)n2-c2ccccc2)s1	none
O=C(CCCN1C(=O)c2ccccc2C1=O)NC1=NCCS1	none
O=C1S/C(=C/c2ccc(N3CCOCC3)o2)C(=O)N1Cc1ccc(F)cc1	none
Clc1cccc(N2CCN(c3nnnn3-c3ccccc3)CC2)c1	none
COc1ccc(N2C(=O)CSC2c2ccccc2[N+](=O)[O-])cc1 (configuration not stated)	none
Cc1ccsc1/C=C1\SC(N2CC(C)OC(C)C2)=NC1=O (configuration not stated)	none
COc1ccc(-c2nnc(SCc3cc(C)ccc3C)n2N)cc1	none
CNc1nc(C)nc(-n2nc(C)cc2C)n1	INS promoter act 660
CCN(CC)CCOc1ccc(/C(=C(/Cl)c2ccccc2)c2ccccc2)cc1	INS promoter act 280
CNC(=O)CSc1nc(-c2ccccc2)c(-c2ccccc2)[nH]1	none
Cc1ccc(NC(=O)Cn2nc(-c3ccccc3Cl)ccc2=O)c(Br)c1	none
N#C/C(=C\C1=C(N2CCOCC2)C(=C/c2cccc([N+](=O)[O-])c2)/CC1)C(=O)Nc1ccccc1F	INS promoter act 614.3
CCOc1ccccc1C(=O)n1nc(C)cc1C	none
COc1ccccc1Nc1ccncc1[N+](=O)[O-]	none
Cc1ccc(N2C(=O)CN(Cc3sccc3C)C2=S)cc1C	none
O=C1S/C(=C\c2ccc(N3CCOCC3)o2)C(=O)N1Cc1c(F)cccc1Cl	none
O=C(c1ccco1)N1CCN(CC(O)Cn2c3ccccc3c3ccccc32)CC1 (configuration not stated)	none
CCN(CC)c1nc(OC)nc(-n2nnc(C(C)=O)c2C)n1	none
CC(c1ccco1)N(C(=O)c1ccc(C#N)cc1)c1ccccn1 (configuration not stated)	none
O=C(NC(Cc1ccccc1)c1nc2ccccc2[nH]1)C1CC(=O)N(c2ccc3c(c2)OCCO3)C1 (configuration not stated)	none
CCOC(=O)COc1ccc2c3c(c(=O)oc2c1C)CCC3	INS promoter act 519
COC(=O)C(C(=O)OC)C(C[N+](=O)[O-])c1ccc(O)c(OC)c1 (configuration not stated)	none
Cc1ccc(C(=O)N/C(=C\c2cccs2)C(=O)NC2CCCCC2)cc1	INS promoter act 400.0
CCN(CC)c1ccc(-c2nc3cnccc3n2C)cc1	none
OC(COc1cccc(OCC(O)CN2CCOCC2)c1)CN1CCOCC1 (configuration not stated)	none
O=C(c1cccn2c(=O)c3ccccc3nc12)N1CCN(Cc2ccc3c(c2)OCO3)CC1	none
Fc1cccc(-n2ncc(-c3nnnn3-c3ccccc3)c2C(F)(F)F)c1	INS promoter act 528.6
CCN(CC)S(=O)(=O)c1cccc(-c2n[nH]c(=S)n2/N=C/c2ccc(Br)cc2)c1	INS promoter act 438
CCOC(=O)COn1c(SCC(=O)OCC)nc2ccccc2c1=O	none
CC(C)c1ccc(-c2c(C#N)c(N)nc3c2CCCCC3)cc1	none
CC(C)OC(=S)N/C(=N\S(=O)(=O)c1ccccc1)c1ccccc1	none
CC1CN(c2snnc2C=C2C(=O)OC(C)(C)OC2=O)CC(C)O1 (configuration not stated)	none
COc1ccc(CNC(=O)C(c2ccco2)N(Cc2cccs2)C(=O)Cc2cccs2)cc1 (configuration not stated)	INS promoter act 80
Cc1ccc(O)c(C(=O)/C=C/c2ccc3c(c2)OCCO3)c1	none
O=S(=O)(c1cccc(-c2nnc3n2CCCCC3)c1)N1CCCC1	none
COc1ccc(C2C3=C(CC(C)(C)CC3=O)OC(N)=C2[N+](=O)[O-])cc1 (configuration not stated)	none
Cc1ccc(S(=O)(=O)N2CCN(C(=O)c3cc(=O)c4ccccc4o3)CC2)cc1	none
CN1CCC(=NNC(=O)CN(c2ccc(Oc3ccccc3)cc2)S(C)(=O)=O)CC1	INS promoter act 454
COC(=O)c1cccnc1NC(=S)NNC(=O)c1ccccc1	none
CN(CCO)c1c2c(nc3cc(-c4cccc(F)c4)nn13)CCCC2	INS promoter act 94.6
S=C(NCc1ccncc1)NC1CCCCC1	none
CCN(CC)C(=O)C(=O)c1cn(CC(=O)N2CCc3ccccc3C2)c2ccccc12	none
Cc1cc(C)cc(OCC(=O)NC2=NCCS2)c1	none
O=S(=O)(/N=C(/Nc1ccc(F)c(F)c1F)c1ccccc1)c1ccccc1	none
Cc1ccc(C)c(N(CC(=O)NN=C2CCN(C)CC2)S(=O)(=O)c2ccccc2)c1	none
Cc1cc(Cl)c(OCCCN2CCCCC2)c(Br)c1	none
CCOC(=O)COc1ccc(S(=O)(=O)Nc2ccc3c(c2)OCCO3)cc1	INS promoter act 460
CCOC(=O)C1CCCN(CCC(=O)Nc2cccc(C)c2)C1 (configuration not stated)	none
COc1ccc(C2C(C(C)=O)=C(Nc3ccccc3)CC(C)(O)C2C(C)=O)cc1OC (configuration not stated)	none
CCCn1nc2cc(C(=O)NCCc3cccs3)ccc2c1OCC	none
CCOC(=O)C1CCCN(CCC(=O)Nc2ccc(C)cc2)C1 (configuration not stated)	INS promoter act 527.6
FC(F)(F)c1cnc(-c2cnc(-c3cccnc3)nc2)c(Cl)c1	none
Cc1ccc(-n2nnnc2-c2ccco2)cc1	none
Cc1nn(C)c(Cl)c1C(N)=O	none
Cc1ccc(C(=O)Nc2ccc3c(c2)OCO3)cc1	none
Clc1ccc2oc(-c3ccccc3)cc(=NCCCN3CCOCC3)c2c1	INS promoter act 321
Cc1ccc(C(=O)CSc2nnc(-c3ccccc3)o2)cc1	none
O=C(Oc1ccc(NC2=NS(=O)(=O)c3ccccc32)cc1)c1cccnc1	none
COc1ccc(CN(C)CC(=O)Nc2cc(OC)c([N+](=O)[O-])cc2C)c(OC)c1	none
O=C(Cc1ccc(F)cc1)NCC1CCCO1 (configuration not stated)	none
Cc1cc(-n2nc(C)cc2C)nc(N)n1	none
CCc1[nH]nc(C(=O)N2CCCC(CCC(=O)N3CCN(c4ccccn4)CC3)C2)c1C (configuration not stated)	none
CCC(=O)N1CCN(c2ccccc2NC(=O)COc2ccccc2Cl)CC1	none
Cc1ccc(CS(=O)(=O)CCC(=O)NCCC2=CCCCC2)cc1	none
Cc1cccc(NS(=O)(=O)c2ccc3c(c2)OCCO3)c1	none
CN1CCN(NS(=O)(=O)c2cccs2)CC1	none
COCCN(C(=O)CNC(=O)c1ccco1)C(C(=O)NC1CCCC1)c1cccs1 (configuration not stated)	none
O=C(c1ccc(-c2ccccc2)cc1)N1CCCC1	none
COc1cccc(CN2C(=O)C3CCCN3c3ccc(S(=O)(=O)N4CCOCC4)cc32)c1 (configuration not stated)	none
Cc1cccc(C(=O)n2cnnc2N)c1	none
CCc1ccc(N2CC(C(=O)Nc3nnc(CC)s3)CC2=O)cc1 (configuration not stated)	none
Cc1ccc(-n2c(=O)c3ccccc3n(CC(=O)NCc3ccco3)c2=O)cc1	none
Cc1nnc(SCC(=O)NC2CCCCC2)s1	none
